# Experimental data from ChEMBL document CHEMBL3421616, “Conformational Restriction Leading to a Selective CB2 Cannabinoid Receptor Agonist Orally Active Against Colitis” (ACS Med Chem Lett, 2015).
# Active and inactive are the calls of the source. No cut-off for these calls is given here.
# Legend:
# MDCK-II = experiment: Inhibition of MDR1 in MDCK2 cells at 10 uM after 30 mins by calcein AM uptake assay relative to control; format: cell-based; conditions: Canis lupus familiaris
# Procedure, shortened: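 MDR1-MDCKII cells; P-gp function read as cellular calcein AM uptake after 30 min incubation at 37 °C.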
# [1] = Fraction unbound in human plasma after 18 hrs by equilibrium dialysis method; format: ADME, cell-free
# Procedure, shortened: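 Plasma protein binding by equilibrium dialysis, 18 h at 37 °C.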
# Mus musculus [2] = experiment: Anticolitis activity in TNBS-induced C57Bl6 mouse acute colitis model assessed as downregulation of TNF-alpha mRNA expression in colon at 10 mg/kg, po qd administered over 7 days, starting 2 days prior to TNBS challenge measured 5 days post TNBS challenge by real-time PCR analysis; format: functional, organism-based; parameters: dose 10 mg/kg
# Procedure, shortened: (§1)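 Mice given test article orally in carboxymethyl cellulose once daily at 0.1, 1 or 10 mg/kg for 7 days, beginning 2 days before TNBS colitis induction; vehicle-only (CMC) controls. Survival followed throughout; body weight loss, semiquantitative macroscopic colon score, histological score and colonic TNFα and IL-1β mRNA assessed at euthanasia 5 days after TNBS. Mean ± SEM, 10 mice per group.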
# Cannabinoid receptor 1 = Cannabinoid receptor 1 (Homo sapiens, UniProt P21554); experiment: Displacement of [3H]-CP55940 from human CB1 receptor after 1 hr by scintillation counting analysis
# Sequence of Cannabinoid receptor 1 (P21554 whole entry): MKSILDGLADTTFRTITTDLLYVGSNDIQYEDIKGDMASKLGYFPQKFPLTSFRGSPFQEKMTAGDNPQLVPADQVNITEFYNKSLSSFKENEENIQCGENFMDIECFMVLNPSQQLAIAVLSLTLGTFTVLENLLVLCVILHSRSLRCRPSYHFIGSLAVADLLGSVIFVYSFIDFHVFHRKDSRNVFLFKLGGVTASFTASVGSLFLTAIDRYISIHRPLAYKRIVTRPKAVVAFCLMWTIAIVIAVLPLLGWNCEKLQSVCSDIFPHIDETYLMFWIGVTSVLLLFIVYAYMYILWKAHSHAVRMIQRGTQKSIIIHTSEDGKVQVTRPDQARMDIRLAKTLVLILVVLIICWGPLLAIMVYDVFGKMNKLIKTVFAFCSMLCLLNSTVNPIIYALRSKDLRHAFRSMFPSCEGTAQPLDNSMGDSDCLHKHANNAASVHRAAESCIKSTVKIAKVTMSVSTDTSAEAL
# Mus musculus [3] = experiment: Anticolitis activity in TNBS-induced C57Bl6 mouse acute colitis model assessed as decrease in degree of inflammation infiltrate, presence of erosion, ulceration, necrosis and depth, surface extension of lesions at 10 mg/kg, po qd administered over 7 days, starting 2 days prior to TNBS challenge measured 5 days post TNBS challenge by Giemsa staining relative to vehicle-treated control; format: functional; parameters: scale not given: the % may be the effect or the level left; procedure, shortened: as §1
# Mus musculus [4] = experiment: Anticolitis activity in po dosed TNBS-induced C57Bl6 mouse acute colitis model assessed as reduction of body weight loss administered as qd over 7 days, starting 2 days prior to TNBS challenge measured 5 days post TNBS challenge; format: functional, organism-based; procedure, shortened: as §1
# Mus musculus [5] = experiment: Anticolitis activity in TNBS-induced C57Bl6 mouse acute colitis model assessed as reduction of mortality rate at 0.1 to 10 mg/kg, po qd administered over 7 days, starting 2 days prior to TNBS challenge measured 5 days post TNBS challenge relative to vehicle-treated control; format: functional, organism-based; procedure, shortened: as §1
# Mus musculus [6] = experiment: Anticolitis activity in TNBS-induced C57Bl6 mouse acute colitis model assessed as downregulation of IL-1beta mRNA expression in colon at 10 mg/kg, po qd administered over 7 days, starting 2 days prior to TNBS challenge measured 5 days post TNBS challenge by real-time PCR analysis; format: functional, organism-based; parameters: dose 10 mg/kg; procedure, shortened: as §1
# Mus musculus [7] = experiment: Anticolitis activity in TNBS-induced C57Bl6 mouse acute colitis model assessed as decrease in bowel thickness and areas of ulceration at 10 mg/kg, po qd administered over 7 days, starting 2 days prior to TNBS challenge measured 5 days post TNBS challenge (reference value: 4.9); format: functional
# Procedure, shortened: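 Mouse acute colitis induced by TNBS. Compound given orally in carboxymethyl cellulose (CMC) once daily at 0.1, 1 and 10 mg/kg for 7 days, starting 2 days before induction; controls received CMC alone. Mice euthanised 5 days after TNBS. Colon damage graded with a semiquantitative macroscopic score; mean ± SEM of 10 mice per group, compared with vehicle.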
# hERG (KCNH2) = hERG (KCNH2) (Homo sapiens, UniProt Q12809); experiment: Binding affinity to human ERG expressed in HEK293 cells assessed as inhibition of tail current at 1 uM after 5 to 10 mins by patch-clamp assay relative to control; format: cell-based; conditions: HEK293 cells expressing human ERG
# Sequence of hERG (KCNH2) (Q12809 whole entry): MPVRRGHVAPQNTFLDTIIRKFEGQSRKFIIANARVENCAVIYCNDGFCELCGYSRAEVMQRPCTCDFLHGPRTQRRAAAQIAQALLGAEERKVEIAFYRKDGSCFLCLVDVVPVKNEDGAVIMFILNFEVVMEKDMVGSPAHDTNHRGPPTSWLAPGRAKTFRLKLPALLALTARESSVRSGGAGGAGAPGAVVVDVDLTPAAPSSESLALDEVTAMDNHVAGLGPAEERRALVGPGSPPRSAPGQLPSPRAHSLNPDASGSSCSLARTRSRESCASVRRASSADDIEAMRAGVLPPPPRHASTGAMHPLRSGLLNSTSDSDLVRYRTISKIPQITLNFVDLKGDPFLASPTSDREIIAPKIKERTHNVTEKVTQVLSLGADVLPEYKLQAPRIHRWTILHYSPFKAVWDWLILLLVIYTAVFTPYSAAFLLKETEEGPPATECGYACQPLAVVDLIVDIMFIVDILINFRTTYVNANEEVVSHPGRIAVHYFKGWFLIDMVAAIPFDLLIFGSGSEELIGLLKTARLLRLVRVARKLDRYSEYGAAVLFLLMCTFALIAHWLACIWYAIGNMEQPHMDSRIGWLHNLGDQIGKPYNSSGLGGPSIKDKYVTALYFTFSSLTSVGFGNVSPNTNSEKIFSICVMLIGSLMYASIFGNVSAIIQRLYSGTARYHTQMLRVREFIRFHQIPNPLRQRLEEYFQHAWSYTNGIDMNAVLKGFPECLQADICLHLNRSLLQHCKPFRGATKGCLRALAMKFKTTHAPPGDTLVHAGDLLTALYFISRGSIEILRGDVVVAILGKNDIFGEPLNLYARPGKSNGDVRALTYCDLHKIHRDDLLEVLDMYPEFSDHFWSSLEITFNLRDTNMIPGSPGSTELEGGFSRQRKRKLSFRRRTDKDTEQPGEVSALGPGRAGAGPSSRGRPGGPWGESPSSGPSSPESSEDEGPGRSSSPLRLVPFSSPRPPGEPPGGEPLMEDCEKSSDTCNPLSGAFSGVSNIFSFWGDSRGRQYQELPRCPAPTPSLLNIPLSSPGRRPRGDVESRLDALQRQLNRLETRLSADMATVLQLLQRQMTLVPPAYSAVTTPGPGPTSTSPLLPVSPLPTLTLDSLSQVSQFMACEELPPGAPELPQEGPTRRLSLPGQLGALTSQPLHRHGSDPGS
# Procedure, shortened: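 hERG-expressing HEK 293 cells, conventional whole-cell patch clamp; compound at 1 μM applied cumulatively for 5–10 min at room temperature; tail current inhibition read.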
# Mus musculus [8] = experiment: Anticolitis activity in po dosed TNBS-induced C57Bl6 mouse acute colitis model assessed as decrease in bowel thickness and areas of ulceration administered as qd over 7 days, starting 2 days prior to TNBS challenge measured 5 days post TNBS challenge; format: functional, organism-based; procedure, shortened: as §1
# Cannabinoid receptor 2 [9] = target: T1, Cannabinoid receptor 2 (Homo sapiens, UniProt P34972); experiment: Agonist activity at human CB2 receptor after 1 hr by [35S]-GTPgammaS binding assay; format: functional
# T1 sequence (P34972 whole entry): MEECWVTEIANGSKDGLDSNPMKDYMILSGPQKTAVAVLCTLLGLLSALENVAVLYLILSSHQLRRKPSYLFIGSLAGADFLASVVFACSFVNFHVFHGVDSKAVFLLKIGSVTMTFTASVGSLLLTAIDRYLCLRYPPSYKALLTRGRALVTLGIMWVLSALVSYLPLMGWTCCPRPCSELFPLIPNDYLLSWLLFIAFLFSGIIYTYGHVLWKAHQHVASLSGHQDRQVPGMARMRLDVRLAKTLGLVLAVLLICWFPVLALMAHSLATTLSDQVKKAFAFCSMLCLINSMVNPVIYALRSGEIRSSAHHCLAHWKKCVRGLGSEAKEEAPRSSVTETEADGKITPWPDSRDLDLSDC
# [10] = Permeability across apical to basolateral side in human Caco2 cells at 10 uM after 60 mins; format: ADME, cell-based; conditions: Caco-2, read-out: permeability
# [11] = Metabolic stability in human liver microsomes assessed as compound remaining at 1 uM after 60 mins; format: ADME; conditions: read-out: Stability
# Procedure, shortened: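 Compound (1 μM) incubated with human liver microsomes (0.3 mg/mL) at 37 °C, sampled at 0 and 60 min; percent remaining reported.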
# Cannabinoid receptor 2 [12] = target: T1, Cannabinoid receptor 2; experiment: Displacement of [3H]-CP55940 from human CB2 receptor after 1 hr by scintillation counting analysis
SMILES,Ki (Cannabinoid receptor 1),Ki (Cannabinoid receptor 2 [12]),further results
CCCCCn1cc2c(=O)n(CC34CC5CC(CC(C5)C3)C4)nc-2c2ccccc21,> 3 µM,–,"inhibition (MDCK-II): 30.6%; fraction unbound at 18 h [1]: < 1; Activity (Mus musculus [2]): inactive; Activity (Mus musculus [3]): 65%; Activity (Mus musculus [4]): Dose-dependent effect; Activity (Mus musculus [5]): Active; Activity (Mus musculus [6]): Active; fold change (FC) (Mus musculus [7]): 1.7; inhibition at 1 µM (hERG (KCNH2)): 35.5%; Activity (Mus musculus [8]): Dose-dependent effect; Emax (Cannabinoid receptor 2 [9]): 163%; Papp A→B at 1 h, 10 µM [10]: 0.8 ×10⁻⁶ cm/s; remaining at 1 h, 1 µM [11]: 64%"
CCCCCn1c(-c2ccccc2)c2c(=O)n(-c3cccc(C(F)(F)F)c3)nc-2c2ccccc21,> 3 µM,> 3 µM,–
CCCCCn1cc2c(=O)n(CCCc3ccccc3)nc-2c2ccccc21,> 3 µM,> 3 µM,–
CCCCCn1cc2c(=O)n(-c3ccccc3)nc-2c2ccccc21,> 3 µM,1.36 µM,–
CCCCCn1c(-c2ccccc2)c2c(=O)[nH]nc-2c2ccccc21,> 3 µM,> 3 µM,–
CCCCCn1cc(C(=O)NCC23CC4CC(CC(C4)C2)C3)c(=O)c2ccccc21,> 3 µM,0.0216 µM,–
CCCCCn1cc(C(=O)NC23CC4CC(CC(C4)C2)C3)c(=O)c(-c2ccncc2)c1C,> 1 µM,–,–
CCCCCn1c(-c2ccccc2)c2c(=O)n(Cc3ccccc3)nc-2c2ccccc21,> 3 µM,> 3 µM,–
CCCCCn1cc2c(=O)n(CCC3CCCCC3)nc-2c2ccccc21,–,–,Emax (Cannabinoid receptor 2 [9]): 141%
CCCCCn1cc2c(=O)n(CC3CCCCC3)nc-2c2ccccc21,–,–,Emax (Cannabinoid receptor 2 [9]): 149%
CCCCCn1c(-c2ccccc2)c2c(=O)n(-c3ccc(OC)cc3)nc-2c2ccccc21,> 3 µM,> 3 µM,–
CCCCCn1c(-c2ccccc2)c2c(=O)n(-c3ccccc3)nc-2c2ccccc21,> 3 µM,> 3 µM,–
CCCCCn1c(-c2ccccc2)c2c(=O)n(CCCc3ccccc3)nc-2c2ccccc21,> 3 µM,> 3 µM,–
CCCCCn1cc2c(=O)n(C3CCCCC3)nc-2c2ccccc21,–,–,Emax (Cannabinoid receptor 2 [9]): 160%
CCCCCn1cc2c(=O)n(CCC34CC5CC(CC(C5)C3)C4)nc-2c2ccccc21,> 3 µM,–,–
CCCCCn1cc2c(=O)n(-c3ccc(OC)cc3)nc-2c2ccccc21,> 3 µM,> 3 µM,–
CCCCCn1cc2c(=O)n(-c3cccc(C(F)(F)F)c3)nc-2c2ccccc21,> 3 µM,0.0292 µM,–
